Reference: ChEMBL document CHEMBL1124232, “Synthesis and biological activities of 4-O-(difluoromethyl)-5-substituted-uracil nucleoside analogues” (J Med Chem, 1988)

Tests used:
Human alphaherpesvirus 2 = assay: Ability to reduce plaque formation of herpes simplex virus type 2 (HSV-2) by 50% in human embryonic lung fibroblast (HELF) cell cultures; type: functional; details: Human alphaherpesvirus 2, HELF; read-out: ID50 (the source's name)
Method in brief: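 Clinical isolate HSV-2 strain 74 adsorbed 1 h at 37 °C onto confluent HELF monolayers, aiming at 50–100 plaques per bottle. Compound added in methocel (0.5% w/v) overlay containing 10% FCS; 2 days at 37 °C. Plaques visualised with neutral red. ID50 in µmol/L determined graphically as the concentration halving plaque counts.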

[1] = Minimum concentration not causing a microscopically detectable cytotoxic alteration of normal human embryonic lung fibroblast (HELF) morphology
Method in brief: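 Semiconfluent HELF monolayers, 24 h post-seeding, exposed 3 days at 37 °C to compound up to 1 mmol/L. Microscopic comparison with untreated controls; toxicity signs were cell detachment, monolayer destruction, or cells remaining semiconfluent. Value is the lowest concentration showing no detectable morphological alteration.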

Human alphaherpesvirus 1 [2] = assay: Ability to reduce plaque formation of herpes simplex virus type 1 (HSV-1) by 50% in human embryonic lung fibroblast (HELF) cell cultures; type: functional; details: Human alphaherpesvirus 1, HELF; read-out: ID50 (the source's name)
Method in brief: (§1)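 HELF confluent monolayers infected 1 h at 37 °C (about 50–100 plaques per bottle) with HSV-1 clinical isolate strain 77 or TK-deficient HSV-1 B 2006. Then 0.5% w/v methocel overlay with 10% fetal calf serum plus compound, 3 days at 37 °C. Neutral red staining; ID50 in µmol/L read graphically as 50% plaque-number reduction.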

Human alphaherpesvirus 3 = assay: Ability to reduce plaque formation of varicella zoster virus (VZV) by 50% in human embryonic lung fibroblast (HELF) cell cultures; type: functional; details: Human alphaherpesvirus 3, HELF; read-out: ID50 (the source's name)
Method in brief: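 Fresh clinical VZV isolate, strain 3/S.H., in HELF cells. Plaques counted 5–6 days post-infection. ID50 is the concentration reducing plaque formation by 50%.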

Human betaherpesvirus 5 = assay: Ability to reduce plaque formation of human cytomegalovirus (HCMV) by 50% in human embryonic lung fibroblast (HELF) cell cultures; type: functional; details: Human betaherpesvirus 5, HELF; read-out: ID50 (the source's name)
Method in brief: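 Plaque reduction in HELF cells with laboratory HCMV strain Davis, plaques scored 8–12 days post-infection. ID50 is the concentration cutting plaque formation by 50%.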

Human alphaherpesvirus 1 [3] = assay: Ability to reduce plaque formation of TK deficient herpes simplex virus type 1(HSV-1) by 50% in human embryonic lung fibroblast (HELF) cell cultures; type: functional; details: Human alphaherpesvirus 1, HELF; read-out: ID50 (the source's name); method in brief: as §1
[4] = Inhibitory dose for HELF cell proliferation during 3-day treatment period; type: functional; details: Homo sapiens, 72 h, read-out: ID50 (the source's name)

Structure (SMILES) | IC50 (Human alphaherpesvirus 2) | Toxicity [1] | IC50 (Human alphaherpesvirus 1 [2]) | IC50 (Human alphaherpesvirus 3) | IC50 (Human betaherpesvirus 5) | IC50 (Human alphaherpesvirus 1 [3]) | IC50 [4]
O=c1nc(OC(F)F)c(Br)cn1[C@@H]1O[C@H](CO)[C@@H](O)[C@H]1O | > 250 µM | > 250 µM | > 250 µM | – | – | – | –
CCc1cn([C@H]2C[C@H](O)[C@@H](CO)O2)c(=O)nc1OC(F)F | > 1000 µM | > 1000 µM | > 1000 µM | – | – | – | –
O=c1[nH]c(=O)n(C2O[C@H](CO)[C@@H](O)[C@@H]2O)cc1I (some centres not stated) | 70 µM | > 500 µM | 51 µM | – | – | – | –
Cc1cn([C@H]2C[C@H](O)[C@@H](CO)O2)c(=O)nc1OC(F)F | > 1000 µM | > 1000 µM | > 1000 µM | – | – | – | –
O=c1nc(OC(F)F)c(F)cn1[C@@H]1O[C@H](CO)[C@@H](O)[C@H]1O | > 500 µM | > 500 µM | 500 µM | – | – | – | –
O=c1nc(OC(F)F)ccn1[C@@H]1O[C@H](CO)[C@@H](O)[C@@H]1O | > 1000 µM | > 1000 µM | 430 µM | – | – | – | –
O=c1nc(OC(F)F)c(I)cn1[C@@H]1O[C@H](CO)[C@@H](O)[C@@H]1O | 82 µM | > 1000 µM | 29 µM | – | – | – | –
CCc1cn(C2O[C@H](CO)[C@@H](O)[C@@H]2O)c(=O)nc1OC(F)F (some centres not stated) | 210 µM | > 500 µM | 27 µM | – | – | – | –
Cc1cn(C2O[C@H](CO)[C@@H](O)[C@@H]2O)c(=O)nc1OC(F)F (some centres not stated) | 3 µM | > 1000 µM | 0.8 µM | 1 µM | > 500 µM | > 500 µM | –
O=c1nc(OC(F)F)c(Br)cn1[C@H]1C[C@H](O)[C@@H](CO)O1 | > 500 µM | > 500 µM | 130 µM | – | – | – | –
CCc1cn([C@H]2C[C@H](O)[C@@H](CO)O2)c(=O)[nH]c1=O [EDOXUDINE] | 14.5 µM | > 1000 µM | 10 µM | – | – | – | –
O=c1[nH]c(=O)n([C@@H]2O[C@H](CO)[C@@H](O)[C@@H]2O)cc1Br | 7.9 µM | > 1000 µM | 1.35 µM | – | – | – | –
O=c1nc(OC(F)F)c(I)cn1[C@@H]1O[C@H](CO)[C@@H](O)[C@H]1O | > 500 µM | > 500 µM | > 500 µM | – | – | – | –
O=c1[nH]c(=O)n([C@H]2C[C@H](O)[C@@H](CO)O2)cc1Br [BROXURIDINE] | 1.4 µM | > 1000 µM | 0.8 µM | – | – | – | –
O=c1nc(OC(F)F)c(F)cn1[C@@H]1O[C@H](CO)[C@@H](O)[C@@H]1O | 300 µM | > 500 µM | 110 µM | – | – | – | –
Nc1nc2c(ncn2COCCO)c(=O)[nH]1 [ACYCLOVIR] | 1.6 µM | – | 0.48 µM | – | – | – | 360 µM
O=c1[nH]c(=O)n([C@@H]2O[C@H](CO)[C@@H](O)[C@H]2O)cc1/C=C/Br | 49 µM | – | 0.115 µM | – | – | – | > 1000 µM
Cc1cn([C@@H]2O[C@H](CO)[C@@H](O)[C@@H]2O)c(=O)[nH]c1=O | 1.65 µM | > 1000 µM | 0.64 µM | 0.53 µM | > 500 µM | > 500 µM | –
O=c1nc(OC(F)F)ccn1[C@@H]1O[C@H](CO)[C@@H](O)[C@H]1O | > 1000 µM | > 1000 µM | > 1000 µM | – | – | – | –
O=c1[nH]c(=O)n([C@H]2C[C@H](O)[C@@H](CO)O2)cc1/C=C/Br [BRIVUDINE] | 27 µM | – | 0.05 µM | – | – | – | 170 µM
O=c1nc(OC(F)F)c(Br)cn1[C@@H]1O[C@H](CO)[C@@H](O)[C@@H]1O | 17.6 µM | > 1000 µM | 3.6 µM | – | – | – | –
O=c1nc(OC(F)F)c(/C=C/Br)cn1C1O[C@H](CO)[C@@H](O)[C@@H]1O (some centres not stated) | > 500 µM | > 500 µM | 1.1 µM | – | – | – | –
